Values after ≈ are worked out from the molar mass of the structure shown.
Each compound was assayed on Staphylococcus aureus (assay: Antibacterial activity against methicilin-resistant Staphylococcus aureus USA300 FPR3757 incubated for 20 to 24 hrs by microbroth dilution assay). Settings: time hrs 20-24.
Format: functional
Method in brief: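 Broth microdilution per EUCAST in Mueller-Hinton broth. Inoculum 5.0·10^5 CFU/mL, prepared from overnight single-colony cultures at OD600 0.1 then diluted 100x. Final compound concentrations 0.015–16 µg/mL. Incubation at 37 °C for 20–24 h, protected from light. MIC is the lowest concentration with no visible growth. Each replicate uses three cultures; n = 2–3.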

| SMILES | MIC |
| --- | --- |
| C=C[C@]1(C)C[C@@H](OC(=O)Cn2cc(-c3cccc(Cn4cnc5c(N6CCN(C)CC6)ncnc54)c3)nn2)[C@]2(C)[C@H](C)CC[C@]3(CCC(=O)[C@H]32)[C@@H](C)[C@@H]1O | 0.5 µg/mL (≈ 0.679 µM) |
| C=C[C@]1(C)C[C@@H](OC(=O)Cn2cc(-c3cccc(CN)c3)nn2)[C@]2(C)[C@H](C)CC[C@]3(CCC(=O)[C@H]32)[C@@H](C)[C@@H]1O | 2 µg/mL (≈ 3.74 µM) |
| C=C[C@]1(C)C[C@@H](OC(=O)Cn2cc(-c3ccccc3Cn3cnc4c(N(CC)CC)nc(N)nc43)nn2)[C@]2(C)[C@H](C)CC[C@]3(CCC(=O)[C@H]32)[C@@H](C)[C@@H]1O | 0.5 µg/mL (≈ 0.691 µM) |
| C=C[C@]1(C)C[C@@H](OC(=O)Cn2cc(-c3cccc(CO)c3)nn2)[C@]2(C)[C@H](C)CC[C@]3(CCC(=O)[C@H]32)[C@@H](C)[C@@H]1O | 0.5 µg/mL (≈ 0.933 µM) |
| C=C[C@]1(C)C[C@@H](OC(=O)Cn2cc(-c3ccc(CN4CCN(C)CC4)cc3)nn2)[C@]2(C)[C@H](C)CC[C@]3(CCC(=O)[C@H]32)[C@@H](C)[C@@H]1O | 4 µg/mL (≈ 6.47 µM) |
| C=C[C@]1(C)C[C@@H](OC(=O)Cn2cc(-c3cccc(C#N)c3)nn2)[C@]2(C)[C@H](C)CC[C@]3(CCC(=O)[C@H]32)[C@@H](C)[C@@H]1O | 1 µg/mL (≈ 1.88 µM) |
| C=C[C@]1(C)C[C@@H](OC(=O)Cn2cc(-c3cccc(Cc4ccc(N(CC)CC)cc4)c3)nn2)[C@]2(C)[C@H](C)CC[C@]3(CCC(=O)[C@H]32)[C@@H](C)[C@@H]1O | 8 µg/mL (≈ 12 µM) |
| C=C[C@]1(C)C[C@@H](OC(=O)Cn2cc(-c3cccc(Cc4cccc(CN(CC)CC)c4)c3)nn2)[C@]2(C)[C@H](C)CC[C@]3(CCC(=O)[C@H]32)[C@@H](C)[C@@H]1O | 2 µg/mL (≈ 2.94 µM) |
| C=C[C@]1(C)C[C@@H](OC(=O)Cn2cc(-c3ccccc3CN)nn2)[C@]2(C)[C@H](C)CC[C@]3(CCC(=O)[C@H]32)[C@@H](C)[C@@H]1O | 4 µg/mL (≈ 7.48 µM) |
| C=C[C@]1(C)C[C@@H](OC(=O)Cn2cc(-c3cccc(Cn4cnc5c(N)ncnc54)c3)nn2)[C@]2(C)[C@H](C)CC[C@]3(CCC(=O)[C@H]32)[C@@H](C)[C@@H]1O | 0.25 µg/mL (≈ 0.383 µM) |
| C=C[C@]1(C)C[C@@H](OC(=O)Cn2cc(-c3cccc(Cc4ccc(OC)cc4)c3)nn2)[C@]2(C)[C@H](C)CC[C@]3(CCC(=O)[C@H]32)[C@@H](C)[C@@H]1O | 16 µg/mL (≈ 25.6 µM) |
| C=C[C@]1(C)C[C@@H](OC(=O)Cn2cc(-c3ccccc3Cn3cc(C)c(=O)[nH]c3=O)nn2)[C@]2(C)[C@H](C)CC[C@]3(CCC(=O)[C@H]32)[C@@H](C)[C@@H]1O | 1 µg/mL (≈ 1.55 µM) |
| C=C[C@]1(C)C[C@@H](OC(=O)Cn2cc(-c3ccccc3C#N)nn2)[C@]2(C)[C@H](C)CC[C@]3(CCC(=O)[C@H]32)[C@@H](C)[C@@H]1O | 0.5 µg/mL (≈ 0.942 µM) |
| C=C[C@]1(C)C[C@@H](OC(=O)Cn2cc(-c3ccc(Cn4cc(C)c(=O)[nH]c4=O)cc3)nn2)[C@]2(C)[C@H](C)CC[C@]3(CCC(=O)[C@H]32)[C@@H](C)[C@@H]1O | 0.13 µg/mL (≈ 0.202 µM) |
| C=C[C@]1(C)C[C@@H](OC(=O)Cn2cc(-c3cccc(N)c3)nn2)[C@]2(C)[C@H](C)CC[C@]3(CCC(=O)[C@H]32)[C@@H](C)[C@@H]1O | 1 µg/mL (≈ 1.92 µM) |
| C=C[C@]1(C)C[C@@H](OC(=O)Cn2cc(-c3ccc(Cn4cnc5c(N(CC)CC)ncnc54)cc3)nn2)[C@]2(C)[C@H](C)CC[C@]3(CCC(=O)[C@H]32)[C@@H](C)[C@@H]1O | 0.25 µg/mL (≈ 0.353 µM) |
| C=C[C@]1(C)C[C@@H](OC(=O)Cn2cc(-c3ccccc3Cn3cnc4c(N)ncnc43)nn2)[C@]2(C)[C@H](C)CC[C@]3(CCC(=O)[C@H]32)[C@@H](C)[C@@H]1O | 0.5 µg/mL (≈ 0.766 µM) |
| C=C[C@]1(C)C[C@@H](OC(=O)Cn2cc(-c3ccc(-n4cnc5c(N)ncnc54)cc3)nn2)[C@]2(C)[C@H](C)CC[C@]3(CCC(=O)[C@H]32)[C@@H](C)[C@@H]1O | 0.5 µg/mL (≈ 0.783 µM) |
| C=C[C@]1(C)C[C@@H](OC(=O)Cn2cc(-c3ccccc3)nn2)[C@]2(C)[C@H](C)CC[C@]3(CCC(=O)[C@H]32)[C@@H](C)[C@@H]1O | 2 µg/mL (≈ 3.96 µM) |
| C=C[C@]1(C)C[C@@H](OC(=O)Cn2cc(-c3ccc(Cn4cnc5c(NC(=N)N)ncnc54)cc3)nn2)[C@]2(C)[C@H](C)CC[C@]3(CCC(=O)[C@H]32)[C@@H](C)[C@@H]1O | 0.5 µg/mL (≈ 0.72 µM) |

Source: ChEMBL document CHEMBL4699669, “Discovery of a Potent Adenine-Benzyltriazolo-Pleuromutilin Conjugate with Pronounced Antibacterial Activity against MRSA” (J Med Chem, 2020)
